Assay results taken from ChEMBL document CHEMBL5113407, “Identification and development of a series of disubstituted piperazines for the treatment of Chagas disease” (Eur J Med Chem, 2022).
≈ marks a conversion by molar mass, not a printed value. Calls of active or inactive are those of the source. The calls are words filed in the database; no cut-off is given here.

Tests used:
[1] = Intrinsic clearance in mouse liver microsomes; type: ADME, Microsome
Trypanosoma cruzi [2] = experiment: Antitrypanosomal activity against Trypanosoma cruzi infected in mouse assessed as decrease in parasite level at 50 mg/kg twice daily for 5 days cotreated with 1-ABT; type: functional, organism-based; details: time 5.0 day
How it was run: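 Acute infection mouse model; drug given twice daily for 5 days from day 14 post-infection, with 1-ABT 50 mg/kg given 30 min before each dose. Vehicle controls dosed b.i.d. at 10 mL/kg. Whole-body bioluminescence imaging, dorsal and ventral, quantified as total flux (p/s). Cyclophosphamide 200 mg/kg i.p. on days 28, 32 and 36 post-infection to detect relapse. Blood sampled on days 1 and 5 (n = 3).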

[3] = Inhibition of Trypanosoma cruzi CYP51
Trypanosoma cruzi [4] = experiment: Antitrypanosomal activity against intracellularTrypanosoma cruzi amastigote; type: functional, organism-based
How it was run: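 Intracellular T. cruzi amastigote assay; potency expressed as pEC50 from at least three independent replicates, SD ≤0.2.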

[5] = Kinetic solubility of compound; type: physicochemical; details: read-out: Kinetic_solubility
How it was run: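 Kinetic solubility read by charged aerosol detection (CAD).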

Compound	CLint [1]	EC50 (Trypanosoma cruzi [4])	also measured
Cc1ccc(S(=O)(=O)Nc2ccc(CN3CCN(C(=O)c4cccc(Cl)c4)CC3)cc2)cc1	> 50 mL/min/g		Activity (Trypanosoma cruzi [2]): Active; pIC50 [3]: 4.7
COc1ccc(S(=O)(=O)Nc2ccc(Cn3cc4c(n3)CN(C(=O)c3cccc(Cl)c3)C4)cc2)cc1		12.6 µM	
Cc1ccc(S(=O)(=O)Nc2ccc(CN3CCN(C(=O)c4cc(=O)c5ccccc5n4C)CC3)cc2)cc1	> 50 mL/min/g	3.98 µM	solubility kinetic [5]: 29 µM (≈ 15.4 µg/mL)
Cc1ccc(S(=O)(=O)Nc2ccc(CN(C)[C@H]3CCN(C(=O)c4cccc(Cl)c4)C3)cc2)cc1	> 50 mL/min/g		
Cc1ccc(S(=O)(=O)Nc2ccc(CN3CCN(C(=O)Cc4coc5ccccc45)CC3)cc2)cc1		6.31 µM	
Cc1ccc(S(=O)(=O)Nc2ccc(CN(C)[C@@H]3CCN(C(=O)c4cccc(Cl)c4)C3)cc2)cc1	> 50 mL/min/g		
Cc1ccc(S(=O)(=O)Nc2ccc(CN3CCN(C(=O)c4cccc(C#N)c4)CC3)cc2)cc1		0.398 µM	
